How the values were obtained:
[1] = Final plasma concentration after intravenous infusion; type: ADME, cell-free; conditions: read-out: Final plasma concentration
[2] = in vitro anticoagulant potency (2x APTT) against Human plasma.; type: functional
Rattus norvegicus [3] = experiment: In vivo antithrombotic activity was measured after intravenous infusion (at 10 ug/kg/min) in rat FeCl3 arterial thrombosis model; 3/6; type: functional
Prothrombin = Prothrombin (Homo sapiens, UniProt P00734); experiment: Inhibitory activity against thrombin (IIa) was determined
Serine protease 1 = Serine protease 1 (Homo sapiens, UniProt P07477); experiment: Inhibitory activity against trypsin was determined
[4] = Area under curve(AUC) value of the compound in dogs at 1 mg/kg dose upon oral administration; type: ADME, organism-based, Canis lupus familiaris; design: dose 1 mg/kg, route oral; conditions: dog, in vivo
Method in brief: (§1)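 Dogs dosed orally at 1 mg/kg, n = 2 per compound. Plasma drug levels were followed over time to give Cmax (μM), tmax (min), elimination t1/2 (min) and AUC (μM·h).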

[5] = Maximum plasma concentration in dogs at 1 mg/kg dose upon oral administration; type: ADME, organism-based, Canis lupus familiaris; design: dose 1 mg/kg, route oral; conditions: dog; method in brief: as §1
[6] = time required for maximum concentration in dogs at 1 mg/kg dose upon oral administration; type: ADME, organism-based, Canis lupus familiaris; design: dose 1 mg/kg, route oral; conditions: dog, in vivo; method in brief: as §1
[7] = Half-life in dogs at 1 mg/kg dose upon oral administration; type: ADME, organism-based, Canis lupus familiaris; design: dose 1 mg/kg, route oral; conditions: dog, in vivo; method in brief: as §1
Rattus norvegicus [8] = experiment: In vivo antithrombotic activity was measured after intravenous infusion (at 10 ug/kg/min) in rat FeCl3 arterial thrombosis model; 0/6; type: functional
[9] = Area under curve(AUC) value of the compound; type: ADME
[10] = Final plasma concentration after intravenous infusion at 5 ug/kg/min dose; type: ADME, cell-free; conditions: 0.005 mg/kg, read-out: Final plasma concentration
Rattus norvegicus [11] = experiment: In vivo antithrombotic activity was measured after intravenous infusion (at 10 ug/kg/min) in rat FeCl3 arterial thrombosis model; 0/9; type: functional
Rattus norvegicus [12] = experiment: In vivo antithrombotic activity was measured after intravenous infusion (at 5 ug/kg/min) in rat FeCl3 arterial thrombosis model;1/6; type: functional
[13] = in vitro anticoagulant potency (2x APTT) against rat plasma.; type: functional
[14] = Area under curve(AUC) value of the compound in dogs at 0.5 mg/kg dose upon oral administration; type: ADME, organism-based; design: dose 0.5 mg/kg, route oral; conditions: dog, in vivo
Method in brief: (§2)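 Oral dosing at 0.5 mg/kg in dogs (n = 4) with plasma levels followed over time. Reported as Cmax (μM), tmax (min), terminal t1/2 (min) and AUC (μM·h), each given as mean ± spread. The same dogs later received an iv crossover dose at 0.5 mg/kg to estimate oral bioavailability.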

[15] = Maximum plasma concentration in dogs at 0.5 mg/kg dose upon oral administration; type: ADME, organism-based, Canis lupus familiaris; design: dose 0.5 mg/kg, route oral; conditions: dog; method in brief: as §2
[16] = time required for maximum concentration in dogs at 0.5 mg/kg dose upon oral administration; type: ADME, organism-based, Canis lupus familiaris; design: dose 0.5 mg/kg, route oral; conditions: dog, in vivo; method in brief: as §2
[17] = Half-life in dogs at 0.5 mg/kg dose upon oral administration; type: ADME, organism-based, Canis lupus familiaris; design: dose 0.5 mg/kg, route oral; conditions: dog, in vivo; method in brief: as §2
Rattus norvegicus [18] = experiment: In vivo antithrombotic activity was measured after intravenous infusion (at 5 ug/kg/min) in rat FeCl3 arterial thrombosis model; 4/6; type: functional

Sequence of Serine protease 1 (P07477 whole entry): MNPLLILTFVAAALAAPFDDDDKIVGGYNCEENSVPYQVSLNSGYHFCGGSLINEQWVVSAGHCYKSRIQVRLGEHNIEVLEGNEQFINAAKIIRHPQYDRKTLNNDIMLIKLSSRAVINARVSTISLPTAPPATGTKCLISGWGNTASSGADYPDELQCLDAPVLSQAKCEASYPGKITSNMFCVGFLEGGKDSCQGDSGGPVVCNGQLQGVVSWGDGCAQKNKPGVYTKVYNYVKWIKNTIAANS

For `Cc1cc(N)nc(C)c1CNC(=O)Cn1c(C)cnc(NCCc2ccccc2)c1=O`, the concentration [1] was 224 nM, the “2x APTT” value [2] was 420 nM and the Occlusions (Rattus norvegicus [3]) was 3. The Ki (Prothrombin) was 0.35 nM and the Ki (Serine protease 1) was 1000 nM.

In the case of `Cc1nc(N)ccc1CNC(=O)Cn1c(C)cnc(N[C@@H](C)Cc2ccccc2)c1=O`, the Ki (Prothrombin) is reported as 22 nM and the Ki (Serine protease 1) is reported as 4800 nM.

In the case of `Cc1cnc(NCCc2ccccc2)c(=O)n1CC(=O)NCc1ccc(N)nc1`, the “2x APTT” value [2] is reported as 2100 nM, the Ki (Prothrombin) is reported as 8.3 nM and the Ki (Serine protease 1) is reported as 1200 nM.

With `Cc1nc(N)ccc1CNC(=O)Cn1c(C)c(Cl)nc(NCCc2ccccc2)c1=O` the “2x APTT” value [2] was 5470 nM, the Ki (Prothrombin) was 7 nM and the Ki (Serine protease 1) was 2100 nM.

`Cc1nc(N)ccc1CNC(=O)Cn1c(C)cnc(NC(C)(C)Cc2ccccc2)c1=O` showed a Ki (Prothrombin) of 24 nM and a Ki (Serine protease 1) of 2600 nM.

`Cc1nc(N)ccc1CNC(=O)Cn1c(C)cnc(N[C@H](C)Cc2ccccc2)c1=O` gave an AUC [4] of 1.85 µM·h, a Cmax [5] of 600 nM and a concentration [1] of 554 nM. For the same molecule, the Tmax [6] was 0.417 h, the half-life [7] was 2.13 h and the “2x APTT” value [2] was 350 nM. For the same molecule, the Occlusions (Rattus norvegicus [8]) was 0, the Ki (Prothrombin) was 0.52 nM and the Ki (Serine protease 1) was 1500 nM.

Molecule `Cc1nc(N)ccc1CNC(=O)Cn1c(C)ccc(NS(=O)(=O)Cc2ccccc2)c1=O` [L-374087] has an AUC [9] of 4.42 µM·h, a Cmax [5] of 990 nM and a concentration [1] of 586 nM. For the same molecule, the concentration [10] was 221 nM, the Tmax [6] was 1.25 h and the half-life [7] was 2.57 h. The “2x APTT” value [2] was 210 nM, the Occlusions (Rattus norvegicus [11]) was 0 and the Ki (Prothrombin) was 0.5 nM. The Ki (Serine protease 1) was 3200 nM, the Occlusions (Rattus norvegicus [12]) was 1 and the “2x APTT” value [13] was 250 nM.

`Cc1nc(N)ccc1CNC(=O)Cn1c(C)cnc(NCCc2ccccc2)c1=O` [L-375378] gave an AUC [14] of 11.2 µM·h, a Cmax [15] of 1960 nM and a concentration [1] of 445 nM. It also gave a concentration [10] of 238 nM, a Tmax [16] of 0.875 h and a half-life [17] of 3.85 h. The “2x APTT” value [2] was 410 nM, the Occlusions (Rattus norvegicus [8]) was 0 and the Ki (Prothrombin) was 0.8 nM. The Ki (Serine protease 1) was 1800 nM, the Occlusions (Rattus norvegicus [18]) was 4 and the “2x APTT” value [13] was 380 nM.

Source: ChEMBL document CHEMBL1131169, “Efficacious, orally bioavailable thrombin inhibitors based on 3-aminopyridinone or 3-aminopyrazinone acetamide peptidomimetic templates” (J Med Chem, 1998)
